# ChEMBL document CHEMBL4038332, “Substituted N-Phenyl-5-(2-(phenylamino)thiazol-4-yl)isoxazole-3-carboxamides Are Valuable Antitubercular Candidates that Evade Innate Efflux Machinery” (J Med Chem, 2017)
# Key:
# [1] = test system: Mycobacterium tuberculosis; test: Antimycobacterial activity against wild type Mycobacterium tuberculosis H37Rv incubated for 14 days by broth microdilution assay; format: functional; conditions: 336 h
# [2] = Selectivity index, ratio of IC50 for human MDM cells to MIC90 for Mycobacterium tuberculosis H37Rv; format: toxicity; conditions: read-out: Selectivity Index
# [3] = Intrinsic clearance in human liver microsomes at 1 uM by HPLC-MS/MS analysis; format: ADME, microsome; conditions: read-out: CLH
# How it was run: (§1)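 Compound at 1 µM incubated 60 min at 37 °C with pooled HLM (1 mg protein/mL) and an NADPH-regenerating system in 100 mM PBS pH 7.4, after 5 min preheating. Sampled at 0, 15, 30, 60 min, quenched with two volumes of acetonitrile, centrifuged, and supernatant analysed by HPLC-MS/MS. CLint = (0.693/t1/2) × (mL incubation/mg microsomes) × 45 mg/g liver × 20 g liver/kg.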
# Pseudomonas aeruginosa = test: Antibacterial activity against Pseudomonas aeruginosa ATCC 27853 after 24 hrs by spectrophotometric analysis; format: functional; conditions: ATCC 27853, 24 h
# How it was run: (§2)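 Log-phase culture in Mueller Hinton broth at 37 °C with shaking for 3-4 h, pelleted, adjusted at 600 nm in 10 mM phosphate buffer pH 7. Final inoculum approx. 5 × 10^5 CFU/mL. Twofold serial dilutions, final 100 to 0.2 µg/mL. Aerobic incubation 24 h at 37 °C. MIC is the lowest concentration with no visible growth, also read by resazurin (no blue-to-pink change).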
# Escherichia coli = test: Antibacterial activity against Escherichia coli ATCC 25922 after 24 hrs by spectrophotometric analysis; format: functional; conditions: ATCC 25922, 24 h; how it was run: as §2
# Staphylococcus aureus = test: Antibacterial activity against Staphylococcus aureus ATCC 25923 after 24 hrs by spectrophotometric analysis; format: functional; conditions: ATCC 25923, 24 h; how it was run: as §2
# Enterococcus faecium = test: Antibacterial activity against Enterococcus faecium ATCC 35667 after 24 hrs by spectrophotometric analysis; format: functional; conditions: ATCC 35667, 24 h; how it was run: as §2
# [4] = Cytotoxicity against human MDM cells assessed as reduction in cell viability after 3 days by AlamarBlue assay; format: cell-based; conditions: 72 h
# How it was run: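 Macrophages came from healthy donors' PBMC (Ficoll gradient), differentiated 7 days in RPMI-1640/10% FCS with 20 ng/mL M-CSF at 37 °C, 5% CO2. 5 × 10^4 cells/well exposed to compounds for 3 days. Viability by AlamarBlue fluorescence (ex 540/35, em 590/20). IC50 taken as the highest concentration leaving 50% of cells viable relative to control.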
# [5] = test system: Mycobacterium tuberculosis; test: Antimycobacterial activity against wild type Mycobacterium tuberculosis H37Rv incubated for 14 days in presence of Verapamil by broth microdilution assay; format: functional; conditions: 336 h
# [6] = test system: Mycobacterium tuberculosis; test: Antimycobacterial activity against wild type Mycobacterium tuberculosis H37Rv incubated for 14 days in presence of Thioridazine by broth microdilution assay; format: functional; conditions: 336 h
# [7] = test system: Mycobacterium tuberculosis; test: Antimycobacterial activity against nonreplicating Mycobacterium tuberculosis H37Rv ATCC 27924 incubated for 5 days under hypoxic condition followed by 2 days incubation under normal atmosphere by MTT dye based broth microdilution assay; format: functional
# How it was run: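 Mtb H37Rv ATCC27924 adapted to hypoxia: grown in 8 mL MB7H9, tubes tightly capped and sealed, standing at 37 °C for 8 weeks; methylene blue (final 1.5 µg/mL) monitored O2 depletion. Cells exposed to varying compound concentrations 5 days at 37 °C in anaerobic jar (indicator strip), then 2 days normal atmosphere recovery; MTT to final 2.5%, overnight at room temperature; MIC = lowest concentration with no colour change; triplicate.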
# Candida albicans = test: Antifungal activity against Candida albicans ATCC 11006 after 48 hrs by spectrophotometric analysis; format: functional; conditions: ATCC 11006, 48 h
# How it was run: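 Broth microdilution in RPMI per CLSI M27-A3. Inoculum adjusted to 0.5 McFarland in phosphate buffer, diluted to about 10^3 CFU/mL final and used within 30 min. Compounds at final 100 to 0.2 µg/mL (twofold). Aerobic incubation 48 h at 37 °C. MIC is the lowest concentration without visible growth, also checked by resazurin colour change.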
# [8] = Half life in human liver microsomes at 1 uM by HPLC-MS/MS analysis; format: ADME, microsome; how it was run: as §1
# [9] = test system: Mycobacterium tuberculosis H37Rv; test: Inhibition of efflux pump in wild type Mycobacterium tuberculosis H37Rv assessed as increase in accumulation of ethidium bromide by measuring relative final fluorescence index at 2.6 uM measured every second for 60 mins in absence of glucose by real time fluorimetric method
SMILES,MIC90 [1],further results
Cc1sc(N)nc1-c1csc(Nc2cc(Cl)cc(Cl)c2)n1,8 to 16 µg/mL,
COc1ccc(-c2cc(-c3csc(Nc4cc(Cl)cc(Cl)c4)n3)on2)cc1,> 64 µg/mL,
CC(=O)c1nc(Nc2cc(Cl)cc(Cl)c2)sc1C,> 64 µg/mL,
Cc1ccc(Nc2nc(-c3cc(CO)no3)cs2)cc1,16 to 32 µg/mL,
CCOC(=O)c1cc(-c2csc(Nc3ccc(C)cc3)n2)n(C)n1,16 to 32 µg/mL,
O=C(O)c1cc(-c2csc(Nc3cc(Cl)cc(Cl)c3)n2)on1,> 64 µg/mL,
O=C(Nc1ccccc1)c1cc(-c2csc(Nc3cc(Cl)cc(Cl)c3)n2)on1,,selectivity ratio [2]: > 500
Cc1ccc(Nc2nc(-c3cc(C(=O)Nc4ccccn4)no3)cs2)cc1,0.16 to 0.32 µM,CLint scaled at 1 µM [3]: 38.8 mL/min/kg; MIC90 (Pseudomonas aeruginosa): 100 µg/mL; MIC90 (Escherichia coli): 100 µg/mL; MIC90 (Staphylococcus aureus): 100 µg/mL; MIC90 (Enterococcus faecium): 100 µg/mL; IC50 [4]: 140 µM; MIC90 [5]: 2 µg/mL; MIC90 [6]: 1 µg/mL; MIC90 [7]: 1 µg/mL; MIC90 (Candida albicans): 100 µg/mL; half-life at 1 µM [8]: 16.1 min; Activity index [9]: 0.17
CCN(CC)C(=O)c1cc(-c2csc(Nc3ccc(C)cc3)n2)on1,16 to 32 µg/mL,
Cc1ccc(Nc2nc(-c3cc(-c4nccs4)no3)cs2)cc1,> 64 µg/mL,
c1cc(Nc2nc(-c3ccncc3)cs2)ccn1,> 64 µg/mL,
CCOC(=O)c1cc(-c2csc(Nc3ccc(C)cc3)n2)on1,1.5 to 3 µM,CLint scaled at 1 µM [3]: > 400 mL/min/kg; half-life at 1 µM [8]: < 1 min
Cc1sc(Nc2cc(Cl)cc(Cl)c2)nc1-c1csc(Nc2cc(Cl)cc(Cl)c2)n1,> 64 µg/mL,
Cc1ccc(Nc2nc(-c3nc(N)sc3C)cs2)cc1,16 to 32 µg/mL,
Cc1ccc(Nc2nc(-c3nc(Nc4ccc(C)cc4)sc3C)cs2)cc1,4 to 8 µg/mL,
CCOC(=O)c1cc(-c2csc(Nc3cc(Cl)cc(Cl)c3)n2)n(C)n1,> 64 µg/mL,
Cc1ccc(Nc2nc(-c3cc(C(N)=O)no3)cs2)cc1,> 64 µg/mL,
COc1ccc(-c2csc(Nc3ccc(C)cc3)n2)cc1,3.8 µg/mL,

SMILES,MIC90 [1],further results
Cc1ccc(Nc2nc(-c3cc(C(=O)Nc4ccccc4)no3)cs2)cc1,0.33 to 0.66 µM,CLint scaled at 1 µM [3]: 17.8 mL/min/kg; selectivity ratio [2]: > 500; MIC90 (Pseudomonas aeruginosa): 100 µg/mL; MIC90 (Escherichia coli): 100 µg/mL; MIC90 (Staphylococcus aureus): > 100 µg/mL; MIC90 (Enterococcus faecium): 100 µg/mL; IC50 [4]: 186 µM; MIC90 [5]: 2 µg/mL; MIC90 [6]: 2 µg/mL; MIC90 [7]: 1 µg/mL; MIC90 (Candida albicans): > 100 µg/mL; half-life at 1 µM [8]: 35.1 min; Activity index [9]: 0.22
Clc1cc(Cl)cc(Nc2nc(-c3ccncc3)cs2)c1,> 64 µg/mL,
Cc1ccc(Nc2nc(-c3cc(C(=O)N4CCCCC4)no3)cs2)cc1,16 to 32 µg/mL,
CCN(CC)C(=O)c1cc(-c2csc(Nc3ccc(C)cc3)n2)n(C)n1,> 64 µg/mL,
Clc1cc(Cl)cc(Nc2nc(-c3c[nH]nn3)cs2)c1,> 64 µg/mL,
O=C(NC12CC3CC(CC(C3)C1)C2)c1cc(-c2csc(Nc3cc(Cl)cc(Cl)c3)n2)on1,> 64 µg/mL,
Cc1ccc(Nc2nc(-c3cc(C(=O)NC45CC6CC(CC(C6)C4)C5)no3)cs2)cc1,> 64 µg/mL,
Cn1nc(C(=O)O)cc1-c1csc(Nc2cc(Cl)cc(Cl)c2)n1,> 64 µg/mL,
CC(=O)c1nc(Nc2ccc(C)cc2)sc1C,> 64 µg/mL,
CCN(CC)C(=O)c1cc(-c2csc(Nc3cc(Cl)cc(Cl)c3)n2)n(C)n1,> 64 µg/mL,
Cc1ccc(Nc2nc(-c3cc(C(=O)O)nn3C)cs2)cc1,> 64 µg/mL,
NNC(=O)c1ccncc1 [ISONIAZID],0.22 to 0.44 µM,
COc1ccc(-c2cc(-c3csc(Nc4ccc(C)cc4)n3)on2)cc1,4 to 8 µg/mL,
CNC(=O)c1cc(-c2csc(Nc3ccc(C)cc3)n2)on1,> 64 µg/mL,
Cc1ccc(Nc2nc(-c3cc(C(=O)O)no3)cs2)cc1,> 64 µg/mL,CLint scaled at 1 µM [3]: 43.7 mL/min/kg; half-life at 1 µM [8]: 14.3 min
Cc1ccc(Nc2nc(-c3ccncc3)cs2)cc1,> 64 µg/mL,
CCOC(=O)c1cc(-c2csc(Nc3cc(Cl)cc(Cl)c3)n2)on1,4 to 8 µg/mL,CLint scaled at 1 µM [3]: 189 mL/min/kg; half-life at 1 µM [8]: 3.3 min
